ChEMBL document CHEMBL2016492, “Design and synthesis of carbamate and thiocarbamate derivatives and their inhibitory activities of NO production in LPS activated macrophages” (Bioorg Med Chem Lett, 2012)
Blank lines part the entries; values can stand above or below the compound they belong to. Calls of active or inactive are those of the source. No cut-off for these calls is given here.

How the values were obtained:
RAW264.7 [1] = test: Inhibition of LPS-induced NO production in mouse RAW264.7 cells at 20 uM after 20 hrs by Griess method; type: functional; details: RAW264.7, 20 h
Outline: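 Same nitrite read-out in RAW 264.7 cells: 1% FBS medium, LPS 1 μg/mL with compound at 20 μM for 20 h. Griess reagent, 570 nm, nitrite standard curve. Percent inhibition relative to LPS-only control, n = 3.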

RAW264.7 [2] = test: Inhibition of LPS-induced iNOS protein expression in mouse RAW264.7 cells at 20 uM after 20 hrs by Western blot analysis; type: functional, cell-based
Outline: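 RAW 264.7 cells at 8 × 10⁵ per 60 mm dish treated 20 h with LPS (1 μg/mL) and compound (5, 20 μM). Cells washed and lysed; 20 μg lysate protein run on 8% SDS-PAGE, transferred to PVDF. Probed with anti-iNOS and anti-β-actin (internal control); ECL detection. Representative of three independent experiments.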

[3] = target: Transcription factor p65 (Mus musculus) (UniProt Q04207); test: Inhibition of NF-kB p65 nuclear translocation in LPS-stimulated mouse RAW264.7 cells at 20 uM treated 30 mins before LPS challenge measured after 15 mins by Western blot analysis
RAW264.7 [4] = test: Inhibition of LPS-induced NO production in mouse RAW264.7 cells after 20 hrs by Griess method; type: functional, cell-based; details: RAW264.7, 20 h
Outline: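 RAW 264.7 cells in 10% FBS-DMEM plated at 1 × 10⁵ cells/mL for 24 h, then switched to 1% FBS medium. Incubated 20 h with LPS (1 μg/mL) ± compounds. Nitrite in supernatant measured with Griess reagent, 10 min at room temperature, absorbance 570 nm, sodium nitrite standard curve. IC50 taken from dose–response curve; mean ± SD of three experiments.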

[5] = target: Transcription factor p65 (Mus musculus) (UniProt Q04207); test: Inhibition of NF-kB p65 nuclear translocation in LPS-stimulated mouse RAW264.7 cells at 5 uM treated 30 mins before LPS challenge measured after 15 mins by Western blot analysis
RAW264.7 [6] = test: Inhibition of LPS-induced iNOS mRNA expression in mouse RAW264.7 cells at 20 uM after 6 hrs by RT-PCR analysis; type: functional, cell-based
Outline: (§1)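 RAW 264.7 cells at 8 × 10⁵ per 60 mm dish stimulated 6 h with LPS (1 μg/mL) plus compound at 5 or 20 μM. Total RNA extracted; iNOS mRNA measured by RT-PCR with β-actin as internal control. PCR run 25 cycles (94 °C 30 s, 55 °C 30 s, 72 °C 30 s); products run on 2% agarose gel. Representative of three independent experiments.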

RAW264.7 [7] = test: Inhibition of LPS-induced iNOS mRNA expression in mouse RAW264.7 cells at 5 uM after 6 hrs by RT-PCR analysis; type: functional, cell-based; outline: as §1
RAW264.7 [8] = test: Inhibition of LPS-induced NO production in mouse RAW264.7 cells at 100 uM after 20 hrs by Griess method; type: functional; details: RAW264.7, 20 h

Transcription factor p65 (Mus musculus), sequence (Q04207 whole entry): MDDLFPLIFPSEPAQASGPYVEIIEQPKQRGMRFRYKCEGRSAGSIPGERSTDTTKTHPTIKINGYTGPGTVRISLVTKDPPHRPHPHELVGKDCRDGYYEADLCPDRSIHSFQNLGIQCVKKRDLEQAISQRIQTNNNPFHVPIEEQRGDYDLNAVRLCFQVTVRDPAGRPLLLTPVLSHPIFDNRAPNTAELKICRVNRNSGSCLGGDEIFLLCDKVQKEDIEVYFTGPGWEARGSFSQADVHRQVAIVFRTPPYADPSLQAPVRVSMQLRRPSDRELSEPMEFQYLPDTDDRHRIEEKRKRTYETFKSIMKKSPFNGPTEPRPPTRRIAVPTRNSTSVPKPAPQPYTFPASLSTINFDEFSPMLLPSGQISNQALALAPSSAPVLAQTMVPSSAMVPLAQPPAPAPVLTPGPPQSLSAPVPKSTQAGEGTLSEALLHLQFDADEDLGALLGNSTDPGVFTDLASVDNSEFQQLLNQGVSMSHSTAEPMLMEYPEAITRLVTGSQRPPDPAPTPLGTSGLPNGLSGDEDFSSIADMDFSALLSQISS

SMILES: CCSC(=O)Nc1ccc(OCCn2c3ccccc3c3ccccc32)cc1
inhibition at 20 µM (RAW264.7 [1]): 26%

SMILES: S=C(Nc1ccc(OCCn2c3ccccc3c3ccccc32)cc1)OCc1ccccc1
inhibition at 20 µM (RAW264.7 [1]): 18%

inhibition [3]: Active | IC50 (RAW264.7 [4]): 12 µM | inhibition [5]: Active
SMILES: COC(=S)Nc1ccc(OCCn2c3ccccc3c3ccccc32)cc1
inhibition (RAW264.7 [2]): Active | inhibition at 20 µM (RAW264.7 [1]): 60% | inhibition (RAW264.7 [6]): Active

SMILES: O=C(Nc1ccc(OCCn2c3ccccc3c3ccccc32)cc1)Oc1ccc([N+](=O)[O-])cc1
inhibition at 20 µM (RAW264.7 [1]): 22%

inhibition [3]: Active | IC50 (RAW264.7 [4]): 6.5 µM | inhibition [5]: Active
SMILES: CCOC(=O)CNC(=S)Oc1ccc(OCCn2c3ccccc3c3ccccc32)cc1
inhibition (RAW264.7 [2]): Active | inhibition at 20 µM (RAW264.7 [1]): 73% | inhibition (RAW264.7 [6]): Active | inhibition (RAW264.7 [7]): Active

SMILES: CC(C)OC(=S)Nc1ccc(OCCn2c3ccccc3c3ccccc32)cc1
inhibition at 20 µM (RAW264.7 [1]): 20%

SMILES: N=C(N)NN [PIMAGEDINE]
inhibition at 100 µM (RAW264.7 [8]): 74%

SMILES: CCOC(=O)CNC(=O)Oc1ccc(OCCn2c3ccccc3c3ccccc32)cc1
inhibition at 20 µM (RAW264.7 [1]): 35%

SMILES: CCNC(=O)Oc1ccc(OCCn2c3ccccc3c3ccccc32)cc1
inhibition at 20 µM (RAW264.7 [1]): 10%

SMILES: COC(=O)CNC(=O)Oc1ccc(OCCn2c3ccccc3c3ccccc32)cc1
inhibition at 20 µM (RAW264.7 [1]): 33%

SMILES: CCNC(=S)Oc1ccc(OCCn2c3ccccc3c3ccccc32)cc1
inhibition at 20 µM (RAW264.7 [1]): 10%

SMILES: CSC(=O)Nc1ccc(OCCn2c3ccccc3c3ccccc32)cc1
inhibition at 20 µM (RAW264.7 [1]): 44%
